Shown are actives, neighbours in structure and some others; about 2.3% of the full set was active somewhere.
V1R ag counter: counter-screen for oxytocin receptor agonists: human V1a receptor agonists; actives 0.25% (n = 320,000); CHO-V1R cells, Fluo-8 calcium fluorescence, agonist mode; 0% DMSO, 100% 3 nM vasopressin; P37288; activation, % at 3 µM;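 active = activation above the mean activation of all tested compounds plus 3 SD, per screening run, cut at about 20% in these data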;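 also: signal is peak over basal fluorescence ratio across a 100 second FLIPR read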
Target sequence (P37288 whole entry, looked up): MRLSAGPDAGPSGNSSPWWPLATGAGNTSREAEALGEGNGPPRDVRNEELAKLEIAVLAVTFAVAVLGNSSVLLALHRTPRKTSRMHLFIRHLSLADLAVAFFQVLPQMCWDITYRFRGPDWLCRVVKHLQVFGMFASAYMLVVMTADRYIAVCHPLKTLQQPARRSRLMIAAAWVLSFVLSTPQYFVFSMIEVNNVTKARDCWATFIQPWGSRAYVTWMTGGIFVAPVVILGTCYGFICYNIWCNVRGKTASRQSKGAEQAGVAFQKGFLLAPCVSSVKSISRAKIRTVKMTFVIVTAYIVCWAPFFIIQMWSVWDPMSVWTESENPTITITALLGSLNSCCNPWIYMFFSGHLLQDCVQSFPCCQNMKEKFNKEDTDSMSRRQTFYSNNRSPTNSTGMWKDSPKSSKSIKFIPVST
TAAR1 ag: human TAAR1 agonism. AID 624467. CHO RD-HGA16 TAAR1, Fluo-8 calcium fluorescence; vehicle wells 0%, saturating PEA agonist 100%. activation, % at 3 µM. Q96RJ0. actives 0.99% (n = 360,000);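 active = activation above the mean activation of all test compounds in the run plus 3 SD, cut at about 38% in these data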
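test system = CHO RD-HGA16 cells carrying human TAAR1 plus Gα16 | schedule = 17-24 h seeding, 75 min 37 °C dye, 30 min RT | compound dosing = 3 µM single concentration | control set = DMSO and PEA EC100 | replicates = n 1 | signal = Fluo-8 fluorescence, 5 s baseline then 140 s kinetic read | measure = percent activation vs PEA EC100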
OXTR potentiate: potentiators of human oxytocin receptor | P30559 | CHO-OTR cells, Fluo-8 calcium fluorescence, potentiator mode; 0% = oxytocin EC15, 100% = EC100 | activation, % at 3 µM | actives 0.061% (n = 320,000) | AID 2445;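 active = activation above that plate's cutoff, the mean activation of tested compounds plus 3 SD, cut at about 6.6% in these data, passing the limit was not always enough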;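 also: 100% uses oxytocin at 75 nM as the full agonist control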
Target sequence (P30559 whole entry, looked up): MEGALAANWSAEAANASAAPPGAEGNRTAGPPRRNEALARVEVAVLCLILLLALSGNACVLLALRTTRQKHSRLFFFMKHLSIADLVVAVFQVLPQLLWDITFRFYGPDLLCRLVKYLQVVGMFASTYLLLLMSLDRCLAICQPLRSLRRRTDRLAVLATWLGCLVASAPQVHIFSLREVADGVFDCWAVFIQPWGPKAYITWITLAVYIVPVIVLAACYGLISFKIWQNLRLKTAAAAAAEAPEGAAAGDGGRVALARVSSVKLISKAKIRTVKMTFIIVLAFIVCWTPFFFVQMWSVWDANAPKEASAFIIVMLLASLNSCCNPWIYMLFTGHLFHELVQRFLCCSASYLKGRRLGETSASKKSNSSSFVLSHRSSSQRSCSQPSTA
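Assay system: CHO-OTR cells, human receptor / Also added: oxytocin at about EC15, sub-maximal agonist stimulus / Dosing: single dose, 3.0 µM nominal final compound concentration / Incubation: 6 min pre-incubation, 100 s read / Technique: Fluo-8 calcium dye fluorescence / Read-out: % activation vs EC15 and EC100 oxytocin / Benchmarks: EC15 oxytocin low, 75 nM oxytocin high / Replicates: singlicate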
OXTR ag: activates the human oxytocin receptor; P30559; CHO-OTR cells, Fluo-8 calcium fluorescence; normalized: DMSO 0%, oxytocin 100%; activation, % at 3 µM; actives 0.32% (n = 320,000);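 active = activation above the mean of all tested compounds plus 3 SD, cutoff set per screening run, cut at about 20% in these data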;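 also: peak over basal fluorescence ratio from a 100 s FLIPR kinetic read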
TAAR1 antag: antagonists of human TAAR1; CHO RD-HGA16 TAAR1, Fluo-8 calcium fluorescence, antagonist; inhibition, % at 3 µM; actives 1.5% (n = 360,000);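 active = inhibition above a per-plate cutoff, the mean inhibition of test compounds on that plate plus 3 SD, cut at about 49% in these data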;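 also: 0% = DMSO plus EC80 beta-PEA response and 100% = DMSO alone without agonist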
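Test system – hTAAR1-expressing CHO RD-HGA16 cells, Gα16-coupled · Reagent – β-PEA at EC80 concentration, post-compound challenge · Compound dosing – 3 µM, single point · Timing – 140 s kinetic read after compound, 140 s after agonist · Detection – Fluo-8 intracellular calcium dye fluorescence, real-time kinetic reads · Control set – DMSO and EC80 PEA controls · Repeats – n of 1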
TAAR1 nonsel count: counter-screen for TAAR1 antagonists: nonselective antagonists. counterscreen cell line, calcium fluorescence, antagonist mode. shares compounds with TAAR1 antag. actives 77% (n = 2,400). inhibition, % at 3 µM; in the data active = inhibition above about 22%;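 also: CHO-Ga16 host cells stimulated with ATP at an EC80 level; 0% = agonist EC80 plus vehicle and 100% = vehicle without agonist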
TAAR1 ant conf: human TAAR1 antagonism, confirmed; TAAR1-expressing cells, fluorescence antagonist read-out; shares compounds with TAAR1 antag; inhibition, % at 3 µM; AID 651785; actives 40% (n = 2,400); in the data active = inhibition above about 49%;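 also: CHO-Ga16 host cells challenged with agonist PEA near its EC80; 0% = agonist at EC80 plus vehicle and 100% = vehicle with no agonist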
Ga16 nonsel ag: counter-screen for TAAR1 antagonists: nonselective Ga16 agonists | shares compounds with TAAR1 antag | Ga16-expressing cells, calcium fluorescence, agonist counterscreen | activation, % at 3 µM | actives 18% (n = 2,400); in the data active = activation above about 12%;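 also: 0% = vehicle wells and 100% = saturating stimulus response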
TAAR1 ag count: activates human TAAR1 in antagonist counter-screen; shares compounds with TAAR1 antag; hTAAR1 cell line, fluorescence activation, agonist mode; activation, % at 3 µM; actives 2% (n = 2,400); AID 651955; in the data active = activation above about 37%;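 also: CHO cells stably expressing TAAR1 with calcium dye readout; 0% = DMSO vehicle and 100% = full agonist response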
* hit, by the source's call; . = no result given.

SMILES	V1R ag counter	TAAR1 ag	OXTR potentiate	OXTR ag	TAAR1 antag	TAAR1 nonsel count	TAAR1 ant conf	Ga16 nonsel ag	TAAR1 ag count
CCOc1ccc(NC(=O)CN(C)C(=O)C2CC(=O)N(CCc3ccc(OC)c(OC)c3)C2)cc1OCC (stereo not given)	.	-2.3	.	.	99.6*	-2.8	-4.3	7.9	11.4
COc1ccc(NC(=O)c2cc(-c3ccc(F)cc3OC)n[nH]2)c(OC)c1	.	9.6	.	.	66.3*	32.2*	48.4	5.7	4.1
COc1cc(/C=C(\C#N)C(=O)NCCc2ccccc2)cc(OC)c1O	10.5	30.2	-18.8	8.2	9.3	.	.	.	.
c1ccc2c(c1)OCC(c1csc3ncnc(N4CCCC4)c13)O2 (stereo not given)	-0.5	16.5	-10.8	-2.1	44.0	.	.	.	.
COc1cc(NC(=O)[C@@H]2CCCN(S(=O)(=O)c3cccc4cccnc34)C2)cc(OC)c1OC	-1.0	19.8	-0.9	-2.8	51.5*	29.0*	39.9	7.8	5.5
COc1ccc(/C=N/OCC(=O)NC(c2ccccc2)c2ccccc2)c(OC)c1	4.2	1.0	-14.3	6.9	-1.9	.	.	.	.
COC(=O)[C@@]1(Sc2ccc(C)cc2)CC(=O)N(c2ccc(Cl)cc2)[C@@H]1c1ccccc1	.	1.1	.	.	47.7	.	.	.	.
O=C1ON=C(c2ccccc2)/C1=C/c1ccc(-c2ccccc2[N+](=O)[O-])o1	0.3	20.2	0.4	1.4	56.8*	65.7*	63.2*	19.3*	17.9
CCN(CC)c1ncnc2c1cnn2Cc1ccc(Cl)cc1	3.5	13.1	-21.3	5.0	54.3*	26.9*	39.9	7.4	7.6
Cc1ccccc1-c1nc(P(=O)(c2ccccc2)c2ccccc2)c(N2CCOCC2)o1	-1.1	7.9	5.5	-2.7	-37.6	.	.	.	.
COC(=O)c1ccc2c(=O)n(CCCCCC(=O)N3CCN(c4ccccc4)CC3)c(=O)[nH]c2c1	6.3	24.3	-19.4	4.8	74.2*	58.4*	72.0*	14.2*	22.5
COc1ccc(N2CCN(C(=O)c3ccc(-c4nc5ccccc5s4)o3)CC2)cc1	-0.2	1.5	10.1	-0.7	-4.5	.	.	.	.
CC(C)N(CCNC(=O)c1oc(=O)c2ccccc2c1-c1ccccc1)Cc1ccco1	-1.8	-3.9	0.5	-2.2	-13.1	.	.	.	.
Cc1ccc(-c2c(C(=O)N/N=C/c3ccc4c(c3)OCO4)nnn2-c2nonc2N)cc1	4.2	25.8	-9.1	14.9	27.8	.	.	.	.
Cc1cccc(COCC(CC(C)C)N2CCN(C(=O)c3ccc(C(C)(C)C)cc3)CCC2=O)c1 (stereo not given)	-0.5	9.7	-9.9	-1.2	70.7*	32.3*	57.5*	6.6	16.9
C[C@H](O)[C@@H]1C(=O)N2CCc3ccc(N4CCN(C)CC4)cc3[C@@H]2C[C@@H]1N(C)C(=O)Nc1cc(Cl)cc(Cl)c1	.	3.0	.	.	-23.1	.	.	.	.
COc1ccccc1N1CCN(C(=O)c2ccc(-c3nc4ccccc4s3)o2)CC1	-1.7	1.5	-3.9	-2.7	54.3*	22.0*	35.1	3.3	-1.2
O=C(COc1ncnc2ccccc12)NC1CCCCC1	1.8	0.2	-3.3	0.4	12.8	.	.	.	.
CC(=O)CCc1ccc(OCCCOc2cccc3cccnc23)cc1	8.8	15.1	-15.8	7.2	68.2*	31.5*	45.6	11.4	18.3
NS(=O)(=O)c1ccc(NC(=O)CN2CCN(S(=O)(=O)/C=C/c3ccccc3)CC2)cc1	0.3	8.1	-1.0	-0.3	-4.3	.	.	.	.
Cc1ccccc1OC(C)C(=O)N1CCC(Cc2ccccc2)CC1 (stereo not given)	2.6	2.1	-6.1	-1.4	16.9	.	.	.	.
NC1=NC[C@H](Cc2ccc(O)cc2)N1CCC12CC3CC(CC(C3)C1)C2	0.5	-0.6	-5.2	-0.6	1.7	.	.	.	.
COC(=O)[C@H]1C[C@@H]1[C@H](NC(=O)[C@H]1C[C@@H]1[C@H](NC(=O)OCc1ccccc1)c1ccccc1)c1ccccc1	0.2	11.4	-17.2	-0.2	58.8*	30.2*	33.7	5.3	0.8
N#Cc1c(N)n[nH]c1Cc1cccc2ccccc12	1.0	0.2	-5.2	2.3	-4.6	.	.	.	.
O=C(NCC(c1cccnc1)N1CCN(c2ccccc2F)CC1)OCc1ccccc1 (stereo not given)	6.4	1.6	-29.4	3.9	2.6	.	.	.	.
SMILES	V1R ag counter	TAAR1 ag	OXTR potentiate	OXTR ag	TAAR1 antag	TAAR1 nonsel count	TAAR1 ant conf	Ga16 nonsel ag	TAAR1 ag count
COc1cc2c(cc1OC)CN(C(=S)Nc1ccc(Cl)cc1)CC2	6.9	10.5	-7.4	6.3	57.2*	21.0	52.6*	12.2*	2.5
Cc1ccccc1-c1cc(C(=O)NCc2cccc(Br)c2)n(CC2CC(c3cccnc3)=NO2)n1 (stereo not given)	0.7	11.1	-2.7	-0.4	69.3*	25.9*	38.1	7.3	9.2
COc1cc(/C=C(/C#N)C(=O)c2c(C)[nH]c3ccccc23)ccc1OCC#N	2.4	8.5	-0.8	1.0	55.3*	23.8*	50.1*	19.2*	39.7*
Cc1ccc(CNC(=O)c2ccccc2SCC(=O)NCC2CCCCC2)cc1	0.3	12.4	-3.2	-2.2	62.6*	26.2*	45.1	9.1	7.1
COC(=O)[C@]1(C)N[C@H](CN(C)C(=O)c2ccc(C)cc2)[C@@H]2C(=O)N(Cc3ccccc3)C(=O)[C@@H]21	0.0	-1.0	-3.2	0.4	7.0	.	.	.	.
COc1ccc(-c2c(C)nc3c(-c4ccccn4)cnn3c2N)cc1	.	10.7	.	.	66.6*	24.1*	62.2*	9.6	12.3
CCOc1ccc(/C=C(\C#N)C(=O)c2c(C)[nH]c3ccccc23)cc1OC	2.4	2.1	-7.0	-1.8	57.9*	15.2	38.4	4.9	6.4
CCC(=O)N(Cc1ccco1)c1nc(-c2ccc(OC)cc2)cs1	-0.5	1.2	-11.4	-0.7	22.0	.	.	.	.
CC(C)(C)NC(=O)COC(=O)c1ccccc1OCC(=O)Nc1ccc(Br)cc1	0.2	10.2	-6.2	-1.4	51.0*	23.8*	42.6	8.8	8.5
Cn1c(C(=O)NC2CC2)cc2c(=O)n(C)c3ccccc3c21	0.0	1.8	5.0	-0.9	-10.4	.	.	.	.
CC1CCc2c(sc3nc(C4CC4)nc(N4CCN(C(=O)c5ccco5)CC4)c23)C1 (stereo not given)	0.7	17.1	-5.5	0.0	58.4*	15.9	6.7	-0.7	3.2

Bioassay records as filed in PubChem.
